Test results reported in ChEMBL document CHEMBL5724801, “EUbOPEN Chemogenomics Library - Multiplex” (2024).
“And” between values parts separate entries of the source, which are not always exact repeats. Equal values may be shown once.

Key:
[1] = tested on: U2OS; assay: Multiplex assay against U2OS; assay type: toxicity, cell-based; conditions: human
Summary of the method: (§1)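 Compound was added to live cells that had been stained at seeding with Hoechst33342, BioTracker Green Microtubule Cytoskeleton Dye, MitoTracker Red and Annexin V Alexa Fluor 680, and imaging followed on a CQ1 microscope at 37°C and 5% CO2. CellPathfinder machine-learning gating divided cells into Hoechst high-intensity objects or normal cells, normal cells into healthy, pyknosed or fragmented nuclei, and pyknosed cells into mitotic or apoptotic. Tubulin, mitochondrial-mass and membrane-permeability phenotypes are per cents of healthy-nucleus cells.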

[2] = tested on: Fibroblast; assay: Multiplex assay against human fibroblast; assay type: toxicity, cell-based; summary of the method: as §1
[3] = 24 h, 1 µM, compound concentration 1 uM
[4] = 24 h, 10 µM, compound concentration 10 uM
[5] = 48 h, 1 µM, compound concentration 1 uM
[6] = 48 h, 10 µM, compound concentration 10 uM
[7] = 12 h, 1 µM, compound concentration 1 uM
[8] = 12 h, 10 µM, compound concentration 10 uM

Question: How did the “Total Cell Count” value [1, 3] turn out when `O=C1[C@H](Cc2ccc(O)cc2)N2C(=O)CCN(C(=O)NCc3ccccc3)[C@H]2CN1Cc1cccc2ccccc12` was run?
Answer: The value was 242 and 127.

Question: And the “Population Apoptotic (%)” value [1, 4]?
Answer: Its value is 65% and 85%.

Question: And the “Population Fragmented Nuclei (%)” value [1, 4]?
Answer: Its value is 34% and 29%.

Question: What about the “Population Healthy Nuclei (%)” value [1, 4] of the same molecule?
Answer: Its value is 42% and 54%.

Question: What about the “Population Hoechst High Intensity Objects (%)” value [1, 4] of the same molecule?
Answer: Its value is 3% and 5%.

Question: What about the “Population Membrane Permeable-Phenotype (%)” value [1, 4] of the same molecule?
Answer: Its value is 25% and 36%.

Question: What about the “Population Mitochondria Different-Phenotype (%)” value [1, 4] of the same molecule?
Answer: Its value is 23% and 38%.

Question: What about the “Population Mitotic Cells (%)” value [1, 4] of the same molecule?
Answer: The value was 34% and 14%.

Question: And the “Population Normal (%)” value [1, 4]?
Answer: Its value is 96% and 94%.

Question: What about the “Population Pyknosed Nuclei (%)” value [1, 4] of the same molecule?
Answer: The value was 22% and 16%.

Question: And the “Population Tubulin-Different-Phenotype (%)” value [1, 4]?
Answer: The value was 25% and 42%.

Question: What about the “Total Cell Count” value [1, 4] of the same molecule?
Answer: The value was 214 and 91.

Question: What about the “Population Apoptotic (%)” value [1, 5] of the same molecule?
Answer: The value was 81% and 95%.

Question: What about the “Population Fragmented Nuclei (%)” value [1, 5] of the same molecule?
Answer: The value was 15% and 16%.

Question: And the “Population Healthy Nuclei (%)” value [1, 5]?
Answer: Its value is 73% and 67%.

Question: And the “Population Hoechst High Intensity Objects (%)” value [1, 5]?
Answer: Its value is 3% and 5%.

Question: And the “Population Membrane Permeable-Phenotype (%)” value [1, 5]?
Answer: Its value is 2% and 3%.

Question: And the “Population Mitochondria Different-Phenotype (%)” value [1, 5]?
Answer: The value was 2% and 0%.

Question: What about the “Population Normal (%)” value [1, 5] of the same molecule?
Answer: The value was 96% and 94%.

Question: And the “Population Pyknosed Nuclei (%)” value [1, 5]?
Answer: The value was 11% and 15%.

Question: And the “Population Tubulin-Different-Phenotype (%)” value [1, 5]?
Answer: The value was 3% and 5%.

Question: What about the “Total Cell Count” value [1, 5] of the same molecule?
Answer: Its value is 326 and 168.

Question: And the “Population Apoptotic (%)” value [1, 6]?
Answer: Its value is 82% and 81%.

Question: And the “Population Fragmented Nuclei (%)” value [1, 6]?
Answer: The value was 37% and 33%.

Question: And the “Population Healthy Nuclei (%)” value [1, 6]?
Answer: The value was 43% and 46%.

Question: And the “Population Hoechst High Intensity Objects (%)” value [1, 6]?
Answer: The value was 5% and 4%.

Question: And the “Population Membrane Permeable-Phenotype (%)” value [1, 6]?
Answer: Its value is 28% and 22%.

Question: What about the “Population Mitochondria Different-Phenotype (%)” value [1, 6] of the same molecule?
Answer: Its value is 16% and 20%.

Question: What about the “Population Mitotic Cells (%)” value [1, 6] of the same molecule?
Answer: The value was 17% and 18%.

Question: What about the “Population Normal (%)” value [1, 6] of the same molecule?
Answer: Its value is 94% and 95%.

Question: What about the “Population Pyknosed Nuclei (%)” value [1, 6] of the same molecule?
Answer: Its value is 19% and 20%.

Question: And the “Population Tubulin-Different-Phenotype (%)” value [1, 6]?
Answer: The value was 19% and 18%.

Question: And the “Total Cell Count” value [1, 6]?
Answer: The value was 252 and 111.

Question: What about the “Population Apoptotic (%)” value [2, 7] of the same molecule?
Answer: Its value is 32% and 30%.

Question: And the “Population Fragmented Nuclei (%)” value [2, 7]?
Answer: The value was 18% and 27%.

Question: What about the “Population Healthy Nuclei (%)” value [2, 7] of the same molecule?
Answer: The value was 57% and 45%.

Question: And the “Population Hoechst High Intensity Objects (%)” value [2, 7]?
Answer: Its value is 3% and 2%.

Question: What about the “Population Membrane Permeable-Phenotype (%)” value [2, 7] of the same molecule?
Answer: Its value is 0% and 5%.

Question: What about the “Population Mitochondria Different-Phenotype (%)” value [2, 7] of the same molecule?
Answer: The value was 11% and 13%.

Question: What about the “Population Mitotic Cells (%)” value [2, 7] of the same molecule?
Answer: Its value is 67% and 69%.

Question: And the “Population Normal (%)” value [2, 7]?
Answer: Its value is 96% and 97%.

Question: And the “Population Pyknosed Nuclei (%)” value [2, 7]?
Answer: The value was 24% and 26%.

Question: What about the “Population Tubulin-Different-Phenotype (%)” value [2, 7] of the same molecule?
Answer: The value was 47% and 58%.

Question: And the “Total Cell Count” value [2, 7]?
Answer: The value was 160 and 152.

Question: And the “Population Apoptotic (%)” value [2, 8]?
Answer: The value was 35% and 45%.

Question: And the “Population Fragmented Nuclei (%)” value [2, 8]?
Answer: The value was 18% and 23%.

Question: What about the “Population Healthy Nuclei (%)” value [2, 8] of the same molecule?
Answer: Its value is 58% and 45%.

Question: What about the “Population Hoechst High Intensity Objects (%)” value [2, 8] of the same molecule?
Answer: The value was 8% and 9%.

Question: And the “Population Membrane Permeable-Phenotype (%)” value [2, 8]?
Answer: Its value is 0% and 8%.

Question: What about the “Population Mitochondria Different-Phenotype (%)” value [2, 8] of the same molecule?
Answer: Its value is 24% and 15%.

Question: What about the “Population Mitotic Cells (%)” value [2, 8] of the same molecule?
Answer: Its value is 64% and 55%.

Question: And the “Population Normal (%)” value [2, 8]?
Answer: The value was 91% and 90%.

Question: And the “Population Pyknosed Nuclei (%)” value [2, 8]?
Answer: The value was 23% and 30%.

Question: What about the “Population Tubulin-Different-Phenotype (%)” value [2, 8] of the same molecule?
Answer: Its value is 84% and 83%.

Question: And the “Total Cell Count” value [2, 8]?
Answer: The value was 146 and 144.

Question: What about the “Population Apoptotic (%)” value [2, 3] of the same molecule?
Answer: The value was 42% and 28%.

Question: And the “Population Fragmented Nuclei (%)” value [2, 3]?
Answer: The value was 16% and 30%.

Question: What about the “Population Healthy Nuclei (%)” value [2, 3] of the same molecule?
Answer: The value was 62% and 47%.

Question: What about the “Population Hoechst High Intensity Objects (%)” value [2, 3] of the same molecule?
Answer: Its value is 3% and 2%.

Question: What about the “Population Membrane Permeable-Phenotype (%)” value [2, 3] of the same molecule?
Answer: Its value is 3% and 7%.

Question: What about the “Population Mitochondria Different-Phenotype (%)” value [2, 3] of the same molecule?
Answer: The value was 7% and 8%.

Question: And the “Population Mitotic Cells (%)” value [2, 3]?
Answer: Its value is 57% and 71%.

Question: And the “Population Normal (%)” value [2, 3]?
Answer: The value was 96% and 97%.

Question: What about the “Population Pyknosed Nuclei (%)” value [2, 3] of the same molecule?
Answer: The value was 21% and 22%.

Question: And the “Population Tubulin-Different-Phenotype (%)” value [2, 3]?
Answer: Its value is 49% and 58%.

Question: And the “Total Cell Count” value [2, 3]?
Answer: The value was 158 and 147.

Question: What about the “Population Apoptotic (%)” value [2, 4] of the same molecule?
Answer: Its value is 44% and 64%.

Question: What about the “Population Fragmented Nuclei (%)” value [2, 4] of the same molecule?
Answer: Its value is 15% and 25%.

Question: And the “Population Healthy Nuclei (%)” value [2, 4]?
Answer: The value was 62% and 47%.

Question: And the “Population Hoechst High Intensity Objects (%)” value [2, 4]?
Answer: Its value is 10% and 7%.

Question: What about the “Population Mitochondria Different-Phenotype (%)” value [2, 4] of the same molecule?
Answer: The value was 44% and 21%.

Question: And the “Population Mitotic Cells (%)” value [2, 4]?
Answer: Its value is 55% and 35%.

Question: What about the “Population Normal (%)” value [2, 4] of the same molecule?
Answer: Its value is 89% and 92%.

Question: And the “Population Pyknosed Nuclei (%)” value [2, 4]?
Answer: The value was 21% and 26%.

Question: And the “Population Tubulin-Different-Phenotype (%)” value [2, 4]?
Answer: The value was 83%.

Question: And the “Total Cell Count” value [2, 4]?
Answer: Its value is 141 and 137.

Question: What about the “Population Apoptotic (%)” value [2, 5] of the same molecule?
Answer: The value was 62% and 54%.

Question: What about the “Population Fragmented Nuclei (%)” value [2, 5] of the same molecule?
Answer: The value was 22% and 37%.

Question: And the “Population Healthy Nuclei (%)” value [2, 5]?
Answer: The value was 59% and 45%.

Question: What about the “Population Hoechst High Intensity Objects (%)” value [2, 5] of the same molecule?
Answer: The value was 7% and 5%.

Question: And the “Population Membrane Permeable-Phenotype (%)” value [2, 5]?
Answer: Its value is 2% and 5%.

Question: What about the “Population Mitochondria Different-Phenotype (%)” value [2, 5] of the same molecule?
Answer: Its value is 7% and 6%.

Question: What about the “Population Mitotic Cells (%)” value [2, 5] of the same molecule?
Answer: Its value is 37% and 45%.

Question: And the “Population Normal (%)” value [2, 5]?
Answer: The value was 92% and 94%.

Question: And the “Population Pyknosed Nuclei (%)” value [2, 5]?
Answer: Its value is 17%.

Question: And the “Population Tubulin-Different-Phenotype (%)” value [2, 5]?
Answer: Its value is 54% and 48%.

Question: What about the “Total Cell Count” value [2, 5] of the same molecule?
Answer: Its value is 164 and 135.

Question: What about the “Population Apoptotic (%)” value [2, 6] of the same molecule?
Answer: Its value is 85% and 66%.

Question: What about the “Population Fragmented Nuclei (%)” value [2, 6] of the same molecule?
Answer: The value was 21% and 32%.

Question: And the “Population Healthy Nuclei (%)” value [2, 6]?
Answer: Its value is 58% and 53%.

Question: What about the “Population Hoechst High Intensity Objects (%)” value [2, 6] of the same molecule?
Answer: The value was 15% and 10%.

Question: What about the “Population Membrane Permeable-Phenotype (%)” value [2, 6] of the same molecule?
Answer: The value was 0% and 5%.

Question: What about the “Population Mitochondria Different-Phenotype (%)” value [2, 6] of the same molecule?
Answer: Its value is 50% and 38%.

Question: And the “Population Mitotic Cells (%)” value [2, 6]?
Answer: Its value is 14% and 33%.

Question: And the “Population Normal (%)” value [2, 6]?
Answer: Its value is 84% and 89%.

Question: What about the “Population Pyknosed Nuclei (%)” value [2, 6] of the same molecule?
Answer: Its value is 20% and 14%.

Question: What about the “Population Tubulin-Different-Phenotype (%)” value [2, 6] of the same molecule?
Answer: Its value is 85% and 94%.

Question: What about the “Total Cell Count” value [2, 6] of the same molecule?
Answer: Its value is 124 and 119.
